Compound activity deposited in PubChem by Broad Institute.
Sampled rows, rich in hits. Any-hit rate of the full collection: about 5.9%.
T cruzi growth-1: inhibitors of T. cruzi proliferation. inhibition, % at 8.34 µM. T. cruzi beta-gal in NIH3T3, GalScreen luminescence, 90 h. actives 5.9% (n = 77,000);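 active = mean inhibition above about 93%, with at least 55% of replicates each passing it, limit read from the data, passing the limit was not always enough; inconclusive = only one of those two conditions holds; inactive = neither condition holds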
Pf Dd2 growth: inhibitors of Plasmodium falciparum Dd2 growth | AID 1159554 | activity change, % at 10 µM | actives 2.3% (n = 94,000) | P. falciparum Dd2 growth, SYBR Green, 72 h; hits give low values; in the data active = activity change below about -80%; inconclusive = no clear call, values can overlap the other calls
IDH1 R132H inh: blocks human IDH1 R132H reductase activity. diaphorase/resazurin fluorescence, 60 min. inhibition, % at 10 µM. actives 0.18% (n = 70,000). AID 624101; in the data active = inhibition above about 34%; inconclusive = no clear call, values can overlap the other calls; inactive = below about 11%;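 also: 0% = DMSO and 100% = no enzyme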
KDM4C inh: inhibitors of human demethylase GASC-1 KDM4C | actives 0.15% (n = 96,000) | inhibition, % at 12.5 µM | Q9H3R0 | AID 720574 | GST-KDM4C 2-372, H3K9me3 peptide, LANCE TR-FRET;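 active = mean replicate inhibition above about 25%, with at least 55% of replicates also reaching it, limit read from the data, passing the limit was not always enough; inconclusive = only one of those two conditions met; inactive = neither condition met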
Target sequence (Q9H3R0 2-372 limits assumed): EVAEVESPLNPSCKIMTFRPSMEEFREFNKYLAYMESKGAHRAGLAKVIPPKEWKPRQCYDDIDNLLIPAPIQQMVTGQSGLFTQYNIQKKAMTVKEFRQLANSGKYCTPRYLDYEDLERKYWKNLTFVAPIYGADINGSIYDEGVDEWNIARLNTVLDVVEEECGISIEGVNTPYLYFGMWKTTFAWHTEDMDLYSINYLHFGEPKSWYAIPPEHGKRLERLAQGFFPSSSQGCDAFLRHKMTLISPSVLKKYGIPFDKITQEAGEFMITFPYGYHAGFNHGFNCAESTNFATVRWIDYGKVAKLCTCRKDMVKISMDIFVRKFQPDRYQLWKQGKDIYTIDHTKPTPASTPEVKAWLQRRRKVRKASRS
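Material: GST-tagged GASC-1 (JMJD2C) catalytic fragment, aa 2-372. Input: enzyme final amount 10 nM. Medium: HEPES buffer, pH 7.5, plus ascorbate. Reagent: H3K9me3 peptide substrate, Fe(II), 2-oxoglutarate. Doses: single dose. Times: reaction 30 min RT, detection step 1 h RT. Measured by: LANCE TR-FRET. Evaluation: Fall in 671/618 emission ratio as inhibition.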
T cruzi growth-2: blocks T. cruzi growth in NIH3T3 host cells | shares compounds with T cruzi growth-1 | T. cruzi beta-gal in NIH3T3, GalScreen luminescence, 90 h | inhibition, % at 8.35 µM | actives 72% (n = 5,600);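 active = mean replicate inhibition above about 95% and at least 55% of replicates individually reaching it, limit read from the data; inconclusive = only one of the two criteria is met; inactive = neither criterion is met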
T cruzi growth-3: Trypanosoma cruzi proliferation inhibition; shares compounds with T cruzi growth-1; T. cruzi beta-gal in NIH3T3, GalScreen luminescence, 90 h; inhibition, % at 2.09 µM; actives 21% (n = 5,600);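 active = mean inhibition above about 95%, with at least 55% of replicates also reaching it, limit read from the data; inconclusive = meets just one of the two conditions; inactive = meets neither condition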;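 also: plate controls were neutral control median for no effect and positive control median for full effect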
3T3 cytotox: kills mouse NIH/3T3 fibroblasts; cytotoxicity (signal decrease), % at 8.35 µM; shares compounds with T cruzi growth-1; AID 651742; actives 14% (n = 5,600); NIH/3T3 viability, CellTiter-Glo ATP luminescence, 90 h;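 active = mean signal decrease across replicates above about 35% based on untreated-well scatter, with enough replicates individually passing, limit read from the data; inconclusive = no rule stated though some were filed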;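 also: 0% = median of neutral control wells and 100% = median of positive control wells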
NIH3T3 tox 2: NIH/3T3 (mouse) viability loss; shares compounds with T cruzi growth-1; NIH/3T3 viability, CellTiter-Glo ATP luminescence, 90 h; inhibition, % at 24.9 µM; actives 56% (n = 5,600); AID 651744;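 active = mean loss of cell viability signal at or above a set limit, and enough replicates individually reaching it; inconclusive = meets only the mean limit or only the replicate share; inactive = meets neither condition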;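 also: 0% = median of neutral control wells and 100% = median of positive control wells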
An asterisk follows results filed as active; ? = inconclusive; . = no result given; ! = repeats disagree.

SMILES | T cruzi growth-1 | Pf Dd2 growth | IDH1 R132H inh | KDM4C inh | T cruzi growth-2 | T cruzi growth-3 | 3T3 cytotox | NIH3T3 tox 2
N#C[C@H]1[C@H](c2ccc(C3=CCCC3)cc2)[C@H](CO)N1C(=O)C1CCC1 | ? | 16 | . | 1 | 96* | 24 | -6 | 18
C[C@H](CO)N1C[C@H](C)[C@@H](CN(C)S(=O)(=O)c2ccccc2F)Oc2ncc(/C=C/c3ccccc3)cc2C1=O | 126* | -72 | 0 | -4 | 101* | 55 | 25 | 26
COc1ccc(NC(=O)N2CCCCN3[C@H](CO)[C@@H](c4ccc(C#Cc5ccccn5)cc4)[C@@H]3C2)cc1 | ? | -19 | . | -2 | 111* | 92 | -3 | 14
CC(C)C#Cc1ccc2c(c1)O[C@H](CN(C)Cc1ccccc1)[C@@H](C)CN([C@H](C)CO)S2(=O)=O | 3 | -42 | 0 | -1 | . | . | . | .
O=C1CC(c2nc3ccccc3n2CCCOc2ccccc2)CN1c1ccccc1 (stereo unspecified) | . | . | 0 | . | . | . | . | .
CN(C)C(=O)c1cccc(-c2ccc3c(c2)[C@@H]2[C@@H](CCN2C(=O)C2CC2)[C@H](CO)N3)c1 | 68 | -23 | . | 1 | . | . | . | .
CN1c2ccc(-c3ccc(F)cc3)cc2[C@@H]2[C@@H](CCN2C(=O)Cc2cccnc2)[C@@H]1CO | ? | -63 | . | 0 | 106* | 62 | -13 | -6
C[C@H](CO)N1C[C@H](C)[C@H](CN(C)S(=O)(=O)c2ccccc2F)OCc2ccccc2-c2c(n(C)c3ccccc23)C1=O | 99* | -87* | 3 | -1 | 104* | 83 | 44* | 97*
COc1ccccc1C#Cc1ccc2c(c1)O[C@H](CN(C)Cc1ccccc1)[C@@H](C)CN([C@H](C)CO)S2(=O)=O | 114* | -77 | 2 | -3 | 99* | 112* | -47 | -16
COc1ccc(S(=O)(=O)N2CC[C@H]3[C@@H](CO)N(C)c4ccc(C5=CCCCC5)cc4[C@H]32)cc1 | ? | -16 | . | 4 | 90 | 108* | 10 | 70*
C[C@@H](O)C#Cc1ccc([C@@H]2[C@H]3CN(S(=O)(=O)Cc4ccccc4)CCCCN3[C@H]2CO)cc1 | 48 | -5 | . | 0 | . | . | . | .
C[C@@H]1CCCCO[C@H](CN(C)C(=O)Nc2ccc(F)cc2)[C@@H](C)CN([C@@H](C)CO)C(=O)c2cc(NS(=O)(=O)c3ccccc3)ccc2O1 | 97 | -76 | 1 | -2 | . | . | . | .
CCCc1occc(=O)c1CC=O | . | . | 0 | . | . | . | . | .
CNC(=O)C(C)N(c1cc(C)cc(C)c1)S(C)(=O)=O (stereo unspecified) | . | . | 0 | . | . | . | . | .
COc1ccccc1C#Cc1ccc([C@@H]2[C@H](C#N)N(C(=O)C3CC3)[C@H]2CO)cc1 | 88 | -35 | . | -1 | . | . | . | .
C[C@H](CO)N1C[C@H](C)[C@H](CN(C)S(=O)(=O)c2ccc(F)cc2)OCCCC[C@H](C)Oc2ccc(N(C)C)cc2C1=O | ? | -40 | . | -1 | 96* | 24 | -12 | -21
COc1ccc(NC(=O)Nc2ccc3c(c2)C(=O)N([C@H](C)CO)C[C@H](C)[C@H](CN(C)S(=O)(=O)c2cccs2)OCCCC[C@@H](C)O3)cc1 | -21 | -58 | -3 | -3 | . | . | . | .
CCc1cc2c(=O)n(CC(=O)Nc3cc(OC)ccc3OC)cnc2s1 | . | . | 0 | . | . | . | . | .
O=C(CSc1nnc(-c2ccccc2O)n1-c1ccccc1)NC1CCCCC1 | . | . | 0 | . | . | . | . | .
C[C@@H]1CN([C@@H](C)CO)S(=O)(=O)c2ccc(C#CCN(C)C)cc2O[C@H]1CN(C)C(=O)CC1CC1 | ? | -26 | -1 | 0 | 97* | 85 | -5 | 9
CCCNC(=O)CSc1nc2nc(C)c(Cc3cccc(C)c3)c(C)n2n1 | . | . | 0 | . | . | . | . | .
C[C@H]1CN([C@@H](C)CO)S(=O)(=O)c2ccc(-c3ccc(F)cc3)cc2O[C@H]1CN(C)C(=O)C1CCCCC1 | 112* | -49 | 0 | -1 | 96* | 57 | 21 | 101*
C[C@H](CO)N1C[C@H](C)[C@@H](CN(C)Cc2ccccc2)Oc2ccc(NC(=O)NC3CCCCC3)cc2C1=O | -9 | 6 | . | 4 | . | . | . | .
C[C@@H]1CN([C@H](C)CO)S(=O)(=O)c2ccc(C#CC3CCCC3)cc2O[C@@H]1CN(C)C(=O)c1cccc(F)c1 | 123* | -59 | . | -2 | 95* | ? | 11 | 103*
C[C@H]1CN([C@@H](C)CO)C(=O)c2cc(NS(=O)(=O)c3ccccc3)ccc2O[C@@H]1CN(C)Cc1ccc(C(F)(F)F)cc1 | 104* | 16 | 2 | 5 | 70 | 64 | 24 | 39*
SMILES | T cruzi growth-1 | Pf Dd2 growth | IDH1 R132H inh | KDM4C inh | T cruzi growth-2 | T cruzi growth-3 | 3T3 cytotox | NIH3T3 tox 2
O=C(c1ccc(F)cc1)N1CCCCN2[C@H](C1)[C@H](c1ccc(/C=C/c3ccccc3)cc1)[C@@H]2CO | ? | -13 | . | -1 | ? | 35 | 22 | 103*
C[C@H](CO)N1C[C@H](C)[C@@H](CN(C)S(=O)(=O)c2cn(C)cn2)OCc2ccccc2-c2c(n(C)c3ccccc23)C1=O | 107* | -20 | . | -1 | 97* | 4 | 27 | 99*
Cc1cccc(S(=O)(=O)N2CCCCN3[C@@H](CO)[C@H](c4ccc(C#C[C@@H](C)O)cc4)[C@@H]3C2)c1 | 82 | -25 | . | 0 | . | . | . | .
COc1cccc(NC(=O)CCc2nc(-c3ccccc3Cl)no2)c1 | . | . | -1 | . | . | . | . | .
COc1ccc(NCc2ccc(C(=O)Nc3ccccc3[N+](=O)[O-])cc2)cc1OC | . | . | 0 | . | . | . | . | .
C[C@@H]1CN([C@H](C)CO)C(=O)c2ccccc2-c2ccccc2CO[C@H]1CN(C)C(=O)Nc1ccnc(N2CCOCC2)c1 | ? | 7 | 0 | 3 | 96* | 74 | -12 | -3
C[C@H]1CN([C@@H](C)CO)S(=O)(=O)c2ccc(-c3ccncc3)cc2O[C@@H]1CN(C)C(=O)Nc1ccc(F)cc1 | 105* | -13 | 59* | 25 | 102* | 89 | 15 | ?
CCN(CC(=O)Nc1ccc(OC)c(Cl)c1)S(=O)(=O)c1ccc2ccccc2c1 | . | . | 0 | . | . | . | . | .
CCCC(=O)Nc1ccc2c(c1)C(=O)N(C)C[C@@H](OC)[C@H](C)CN(Cc1cc(F)ccc1F)[C@H](C)CO2 | 69 | -64 | 0 | 0 | . | . | . | .
